Assay outcomes (PubChem)
An excerpt weighted towards active compounds, which were near 2.3% of everything screened.
TRPC6 activator: activators of mouse TRPC6 channel | B-score at 10 µM | HEK293-TRPC6 membrane potential dye fluorescence; active compounds read high | Q61143 | hit rate 0.13% among 310,000;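 active = B-score of the integrated fluorescence ratio above library mean plus 3 SD, and starting fluorescence ratio within library mean plus 5 SD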;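 note: higher score means more depolarization so channel activation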
TRPC4 agonist: TRPC4 (mouse) channel activation. Q9QUQ5. HEK293 TRPC4beta/mu-opioid, Fluo4 calcium fluorescence; active compounds read high. B-score at 10 µM. hit rate 0.49% among 310,000;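 active = B-score above 5 SD of library B-scores, and initial fluorescence ratio not above library mean plus 5 SD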;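 note: positive B-score marks a calcium rise read as TRPC4 activation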
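Assay system: HEK293 stable line with TRPC4beta plus mu-opioid receptor; schedule: 45 min room-temperature Fluo4 loading, 110 s read; technique: kinetic Fluo4 calcium fluorescence; evaluation: integrated baseline-normalised fluorescence ratio, converted to per-well B score; controls: buffer (low) and maximal DAMGO (high)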
TRPC6 inhibitor: mouse TRPC6 channel inhibition | Q61143 | HEK293-TRPC6, membrane potential dye, ACh-evoked depolarization; active compounds read low | B-score at 10 µM | hit rate 1.1% among 310,000 | AID 2553;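 active = B-score under library mean minus 3 SD, initial fluorescence not abnormally high, positive integrated signal ratio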;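 note: B-score derived from integrated fluorescence ratio over the kinetic read; more negative B-score means stronger inhibition of depolarization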
TRPC4 potent: allosterically enhances the mouse TRPC4 cation channel | HEK293 TRPC4beta/mu-opioid, DAMGO EC20, Fluo-4 Ca2+ flux; active compounds read high | B-score at 10 µM | hit rate 0.42% among 310,000 | AID 2227;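 active = B-score of calcium response area above 5 SD of library B-scores, with initial fluorescence ratio within 5 SD of library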;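 note: B-score of integrated fluorescence ratio over time as area under calcium response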
TRPC4 block: TRPC4 (mouse) channel inhibition. hit rate 0.39% among 300,000. B-score at 10 µM. HEK293 TRPC4beta/mu-opioid, DAMGO-evoked Fluo4 calcium flux; active compounds read low. Q9QUQ5;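 active = B-score over 3 SD under the library average, no early fluorescence shift, positive overall ratio signal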
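System: stable TRPC4beta/mu-opioid receptor HEK293 cells; Dosing: single-point compound dosing; Measured by: Fluo4 Ca2+ flux fluorescence; Read-out basis: per-well B score of integrated baseline-normalized Fluo4 ratio.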
An asterisk follows results filed as active; i = inactive.

SMILES	TRPC6 activator	TRPC4 agonist	TRPC6 inhibitor	TRPC4 potent	TRPC4 block
Cc1c(Cl)cccc1NC(=S)N1CCCN(Cc2ccc(F)cc2)C1	i	44*	i	i	i
Cc1cccc2c(=O)cc(C)n(CC(=O)N3CCOCC3)c12	i	i	i	i	i
COc1ccc(C(=O)NNC(=S)NC(=O)c2ccc(OC)cc2)cc1	i	78*	i	i	i
CCc1ccc(-c2cc(C(=O)O)c3ccccc3n2)s1	i	i	i	i	i
O=C(CCN=C1NS(=O)(=O)c2ccccc21)OCc1nnc(-c2ccccc2)o1	i	i	i	i	i
CN(C)CCCn1c(=O)n(CCc2ccccc2)c(=O)c2c3c(sc21)CCCCC3	i	i	i	22*	i
Cn1c(-c2ccc(F)cc2)cnc1NCc1ccc(F)cc1	i	i	i	i	-6*
Cc1cc(C(=O)N(C)CC(=O)Nc2cccc(F)c2)no1	i	i	i	i	i
Cc1cc(NC(=O)c2cccs2)n(-c2nc3ccccc3[nH]2)n1	i	i	i	i	i
CCCCN(C)CCNC(=O)c1cc2c(-c3cccc(OC)c3)nn(C)c2s1	i	i	i	25*	i
Cc1[nH]c(C)c(S(=O)(=O)NCCc2ccc(S(N)(=O)=O)cc2)c1C(=O)N1CCCC1	i	i	i	i	i
COc1ccc(C)c2sc(N(CCCN(C)C)C(=O)c3ccc(S(=O)(=O)N4CCc5ccccc5C4)cc3)nc12	i	i	i	i	i
Clc1ccc(-n2cc(-c3ccc(Br)cc3)[n+]3c2CCCCC3)cc1	i	i	i	i	-6*
Cc1csc2ncnc(N3CCN(C(=S)Nc4ccc(C(F)(F)F)cc4)CC3)c12	i	i	i	i	i
O=C(c1cccc([N+](=O)[O-])c1)N1CCCC(C(=O)N2CCCCCC2)C1 (stereo not drawn)	i	i	i	29*	i
COc1cc(C=O)ccc1OC(=O)c1ccc(C(C)C)cc1	i	i	i	i	-6*
O=S(=O)(c1ccccc1)c1nnn2c1nc(NC1CCN(Cc3ccccc3)CC1)c1ccccc12	i	i	i	i	i
CCCCCOc1ccc(/C(C)=N/NC2=NCCN2)cc1	i	i	i	i	i
CCCN=C(Nc1ccc(Cl)cc1)c1cccnc1	i	i	i	i	i
Cc1ccc(OCCNC(=O)c2ccccc2F)cc1	i	i	i	i	i
Cc1ccc(C)c2[nH]c(=O)c(C(c3nnnn3C3CCCC3)N3CCOCC3)cc12 (stereo not drawn)	i	i	i	23*	i
Cc1cccc(N2CCN(C(=O)C3(S(=O)(=O)c4ccc(Cl)cc4)CC3)CC2)c1C	i	i	i	19*	i
CCCN1C(=O)/C(=C/c2c(N3CCNC(=O)C3CC(=O)OCC)nc3c(C)cccn3c2=O)SC1=S (stereo not drawn)	27*	i	i	i	i
CCOC(=O)c1cnc(-n2nc(C)cc2C)nc1NC1CCCCC1	i	i	i	18*	i
Cc1c(O)c(CN2CCCCC2)cc2c1oc(=O)c1ccccc12	i	i	i	i	i
SMILES	TRPC6 activator	TRPC4 agonist	TRPC6 inhibitor	TRPC4 potent	TRPC4 block
Clc1ccc(OCCNCCc2ccccc2)cc1	i	98*	i	i	i
CS(=O)(=O)c1ccc(NC(=O)CCN2C(=O)C3CCCCC3C2=O)cc1 (stereo not drawn)	i	i	i	i	i
CN(C)C(=O)c1ccc(Nc2nnc(-c3ccc(O)cc3)c3ccccc23)cc1	i	60*	i	i	i
COc1cc(OC)cc(C(=O)N2CCC3(CC2)NCCc2[nH]cnc23)c1	i	i	i	i	i
C#CCNC(=O)C1=C[C@H](c2csc3ccccc23)C[C@H](OCc2ccc(CO)cc2)O1	i	52*	i	i	i
Cc1cc(Nc2ccccc2)nc2cc(O)ccc12	i	i	i	i	-7*
O=C(NCc1cccnc1)Nc1cccc(Cl)c1	i	i	i	i	i
Cc1cc(=O)n2nc(N3CCCC(C(=O)NCCCN4CC(C)CC(C)C4)C3)sc2n1 (stereo not drawn)	i	47*	i	i	i
